{"source": "ChEMBL document CHEMBL3232763", "about": "“Synthesis of 6-cinnamoyl-2H-benzo[b][1,4]oxazin-3(4H)-ones and their effects on A549 lung cancer cell growth” (Eur J Med Chem, 2014)", "key": {"A549 [1]": {"tested_on": "A549", "assay": "Cell cycle arrest in human A549 cells assessed as accumulation at G2 phase at 5 uM after 48 hrs by propidium iodide staining-based flow cytometric analysis (reference value: 9.63%)", "type": "functional"}, "A549 [2]": {"tested_on": "A549", "assay": "Cytotoxicity against human A549 cells assessed as growth inhibition measured at 48 hrs by SRB assay", "type": "functional, cell-based", "conditions": "for IC50: A549, 48 h", "procedure,_shortened": "(§1)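 Sulforhodamine B assay: A549 cells seeded in 96-well plates, exposed 48 h to 1, 5 or 10 µM or 0.1% DMSO; survival expressed relative to DMSO-treated cells; triplicate assays, mean ± SE (n = 3); IC50 at 48 h derived.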"}, "A549 [3]": {"tested_on": "A549", "assay": "Cell cycle arrest in human A549 cells assessed as accumulation at S phase at 5 uM after 48 hrs by propidium iodide staining-based flow cytometric analysis (reference value: 39.68%)", "type": "functional"}, "A549 [4]": {"tested_on": "A549", "assay": "Induction of autophagy in human A549 cells assessed as upregulation of LC3-2 protein expression at 5 uM after 48 hrs by Western blot analysis", "type": "functional, cell-based", "procedure,_shortened": "(§2)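 Cells treated 48 h at 5 µM, washed with ice-cold PBS, lysed, protein quantified by Bradford; SDS electrophoresis, PVDF transfer, blocking in 5% milk/PBST; probed overnight at 4 °C with rabbit anti-human LC3b and GAPDH antibodies, HRP secondaries, film detection; LC3-II band density normalised to loading control.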"}, "A549 [5]": {"tested_on": "A549", "assay": "Cytotoxicity against human A549 cells assessed as decrease in cell density at 5 uM after 24 to 48 hrs by phase contrast microscopic analysis", "type": "functional, cell-based", "procedure,_shortened": "(§3)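 A549 cells (RPMI-1640, 10% bovine calf serum, 37 °C, 5% CO2) treated with compound at 5 µM or 0.1% DMSO control for 24 h or 48 h; morphology and cell density inspected by phase contrast microscopy.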"}, "A549 [6]": {"tested_on": "A549", "assay": "Cytotoxicity against human A549 cells assessed as change in cell morphology at 5 uM after 48 hrs by phase contrast microscopic analysis", "type": "functional, cell-based", "procedure,_shortened": "as §3"}, "A549 [7]": {"tested_on": "A549", "assay": "Induction of necrosis in human A549 cells at 10 uM after 48 hrs by LDH release assay", "type": "functional, cell-based", "procedure,_shortened": "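LDH level measured in A549 cells after 48 h with 10 µM compound or untreated control, using a commercial kit per manufacturer's instructions; mean ± SE, n = 3.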"}, "A549 [8]": {"tested_on": "A549", "assay": "Cytotoxicity against human A549 cells assessed as inhibition of cell viability at 10 uM after 48 hrs by SRB assay relative to control", "type": "functional", "procedure,_shortened": "as §1"}, "A549 [9]": {"tested_on": "A549", "assay": "Induction of apoptosis in human A549 cells assessed as chromatin condensation at 5 uM measured at 48 hrs by Hoechst 33258 staining-based fluorescence microscopic analysis", "type": "functional, cell-based", "procedure,_shortened": "(§4)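 After 48 h with 5 µM compound or 0.1% DMSO, A549 cells in 24-well plates stained with 10 µg/ml Hoechst 33258 for 30 min at 37 °C, washed twice with PBS, and nuclei examined by fluorescence microscopy for chromatin condensation and apoptotic bodies.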"}, "A549 [10]": {"tested_on": "A549", "assay": "Induction of apoptosis in human A549 cells assessed as increase in apoptotic bodies formation at 5 uM measured at 48 hrs by Hoechst 33258 staining-based fluorescence microscopic analysis", "type": "functional, cell-based", "procedure,_shortened": "as §4"}, "A549 [11]": {"tested_on": "A549", "assay": "Cell cycle arrest in human A549 cells assessed as accumulation at G1 phase at 5 uM after 48 hrs by propidium iodide staining-based flow cytometric analysis (reference value: 50.70%)", "type": "functional"}, "A549 [12]": {"tested_on": "A549", "assay": "Induction of autophagy in human A549 cells assessed as increase in acidic vesicles accumulation at 5 uM after 48 hrs by acridine orange staining-based fluorescence microscopic analysis", "type": "functional, cell-based", "procedure,_shortened": "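A549 cells treated 48 h at 5 µM, then stained with acridine orange (5 µg/ml) for 1 min at room temperature, washed twice with PBS, and acidic vesicles viewed by fluorescence microscopy (200×).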"}, "A549 [13]": {"tested_on": "A549", "assay": "Induction of autophagy in human A549 cells assessed as effect on LC3-2 protein expression at 5 uM after 48 hrs by Western blot analysis", "type": "functional, cell-based", "procedure,_shortened": "as §2"}}, "note": "Calls of active or inactive are those of the source. No cut-off for these calls is given here.", "data": [{"smiles": "COc1cc(/C=C/C(=O)c2ccc3c(c2)NC(=O)CO3)cc(OC)c1", "values": [{"measurement": "Activity", "setting": "A549 [1]", "value": 15.29, "unit": "%"}, {"measurement": "growth inhibition (GI)", "setting": "A549 [2]", "value": "Dose-dependent effect"}, {"measurement": "IC50", "setting": "A549 [2]", "value": 3.29, "unit": "µM"}, {"measurement": "Activity", "setting": "A549 [3]", "value": 9.25, "unit": "%"}, {"measurement": "Activity", "setting": "A549 [4]", "value": "Active"}, {"measurement": "Activity", "setting": "A549 [5]", "value": "Active"}, {"measurement": "Activity", "setting": "A549 [6]", "value": "inactive"}, {"measurement": "Activity", "setting": "A549 [7]", "value": "inactive"}, {"measurement": "Activity", "setting": "A549 [8]", "value": 24, "unit": "%"}, {"measurement": "Activity", "setting": "A549 [9]", "value": "inactive"}, {"measurement": "Activity", "setting": "A549 [10]", "value": "inactive"}, {"measurement": "Activity", "setting": "A549 [11]", "value": 75.46, "unit": "%"}, {"measurement": "Activity", "setting": "A549 [12]", "value": "Active"}]}, {"smiles": "O=c1[nH]cc(F)c(=O)[nH]1", "note": "[FLUOROURACIL]", "values": [{"measurement": "IC50", "setting": "A549 [2]", "value": 0.98, "unit": "µM"}]}, {"smiles": "O=C1COc2ccc(C(=O)/C=C/c3ccc4c(c3)OCO4)cc2N1", "values": [{"measurement": "Activity", "setting": "A549 [1]", "value": 10.33, "unit": "%"}, {"measurement": "growth inhibition (GI)", "setting": "A549 [2]", "value": "Dose-dependent effect"}, {"measurement": "IC50", "setting": "A549 [2]", "value": 16.3, "unit": "µM"}, {"measurement": "Activity", "setting": "A549 [3]", "value": 26.3, "unit": "%"}, {"measurement": "Activity", "setting": "A549 [5]", "value": "Active"}, {"measurement": "Activity", "setting": "A549 [6]", "value": "inactive"}, {"measurement": "Activity", "setting": "A549 [7]", "value": "inactive"}, {"measurement": "Activity", "setting": "A549 [9]", "value": "inactive"}, {"measurement": "Activity", "setting": "A549 [13]", "value": "inactive"}, {"measurement": "Activity", "setting": "A549 [10]", "value": "inactive"}, {"measurement": "Activity", "setting": "A549 [11]", "value": 63.37, "unit": "%"}, {"measurement": "Activity", "setting": "A549 [12]", "value": "inactive"}]}, {"smiles": "O=C1COc2ccc(C(=O)/C=C/c3ccc(Cl)cc3)cc2N1", "values": [{"measurement": "Activity", "setting": "A549 [6]", "value": "inactive"}]}, {"smiles": "COc1ccc(/C=C/C(=O)c2ccc3c(c2)NC(=O)CO3)c(OC)c1", "values": [{"measurement": "Activity", "setting": "A549 [1]", "value": 11.5, "unit": "%"}, {"measurement": "growth inhibition (GI)", "setting": "A549 [2]", "value": "Dose-dependent effect"}, {"measurement": "IC50", "setting": "A549 [2]", "value": 6.49, "unit": "µM"}, {"measurement": "Activity", "setting": "A549 [3]", "value": 30.59, "unit": "%"}, {"measurement": "Activity", "setting": "A549 [4]", "value": "Active"}, {"measurement": "Activity", "setting": "A549 [5]", "value": "Active"}, {"measurement": "Activity", "setting": "A549 [6]", "value": "inactive"}, {"measurement": "Activity", "setting": "A549 [7]", "value": "inactive"}, {"measurement": "Activity", "setting": "A549 [9]", "value": "inactive"}, {"measurement": "Activity", "setting": "A549 [10]", "value": "inactive"}, {"measurement": "Activity", "setting": "A549 [11]", "value": 57.92, "unit": "%"}, {"measurement": "Activity", "setting": "A549 [12]", "value": "Active"}]}, {"smiles": "O=C1COc2ccc(C(=O)/C=C/c3ccc(OCc4ccccc4)cc3)cc2N1", "values": [{"measurement": "Activity", "setting": "A549 [6]", "value": "inactive"}]}, {"smiles": "O=C1COc2ccc(C(=O)/C=C/c3ccc4ccccc4c3)cc2N1", "values": [{"measurement": "Activity", "setting": "A549 [6]", "value": "inactive"}]}, {"smiles": "O=C1COc2ccc(C(=O)/C=C/c3ccccc3)cc2N1", "values": [{"measurement": "Activity", "setting": "A549 [1]", "value": 12.66, "unit": "%"}, {"measurement": "growth inhibition (GI)", "setting": "A549 [2]", "value": "Dose-dependent effect"}, {"measurement": "IC50", "setting": "A549 [2]", "value": 5.46, "unit": "µM"}, {"measurement": "Activity", "setting": "A549 [3]", "value": 32.08, "unit": "%"}, {"measurement": "Activity", "setting": "A549 [4]", "value": "inactive"}, {"measurement": "Activity", "setting": "A549 [5]", "value": "Active"}, {"measurement": "Activity", "setting": "A549 [6]", "value": "inactive"}, {"measurement": "Activity", "setting": "A549 [7]", "value": "inactive"}, {"measurement": "Activity", "setting": "A549 [9]", "value": "inactive"}, {"measurement": "Activity", "setting": "A549 [10]", "value": "inactive"}, {"measurement": "Activity", "setting": "A549 [11]", "value": 55.27, "unit": "%"}, {"measurement": "Activity", "setting": "A549 [12]", "value": "inactive"}]}]}
